Assay results as given in ChEMBL document CHEMBL4396879, “Conjugation of Short Peptides to Dibenzodiazepinone-Type Muscarinic Acetylcholine Receptor Ligands Determines M2R Selectivity” (J Med Chem, 2019).
Values belong to the molecule of their own block, whether it stands above or below them.

Tests used:
[1] = target: T1, Muscarinic acetylcholine receptors; M2 & M3 (Homo sapiens) (UniProt P20309+P08172); test: Selectivity ratio of Ki for human muscarinic M3 receptor expressed in stable CHO-K1 cells to Ki for human muscarinic M2 receptor expressed in stable CHO-K1 cells; format: cell-based
T1 sequence (P20309 whole entry, looked up, one chain of several): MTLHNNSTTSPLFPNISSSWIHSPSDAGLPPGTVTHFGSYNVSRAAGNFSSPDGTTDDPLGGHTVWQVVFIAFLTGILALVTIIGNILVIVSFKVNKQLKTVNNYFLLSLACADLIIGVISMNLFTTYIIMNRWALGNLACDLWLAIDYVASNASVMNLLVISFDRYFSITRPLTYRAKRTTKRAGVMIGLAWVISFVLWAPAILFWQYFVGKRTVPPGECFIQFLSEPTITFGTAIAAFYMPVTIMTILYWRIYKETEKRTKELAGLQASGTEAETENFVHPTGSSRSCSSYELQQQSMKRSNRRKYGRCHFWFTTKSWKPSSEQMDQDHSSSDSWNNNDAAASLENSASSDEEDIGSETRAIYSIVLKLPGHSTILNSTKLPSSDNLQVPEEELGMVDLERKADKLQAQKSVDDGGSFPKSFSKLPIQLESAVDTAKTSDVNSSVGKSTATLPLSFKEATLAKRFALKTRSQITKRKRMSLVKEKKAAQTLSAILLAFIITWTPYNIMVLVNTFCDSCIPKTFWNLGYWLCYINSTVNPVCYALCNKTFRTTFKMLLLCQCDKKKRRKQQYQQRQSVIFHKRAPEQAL

[2] = target: T2, Muscarinic acetylcholine receptor M2 and M5 (Homo sapiens) (UniProt P08172+P08912); test: Selectivity ratio of Ki for human muscarinic M5 receptor expressed in stable CHO-K1 cells to Ki for human muscarinic M2 receptor expressed in stable CHO-K1 cells; format: cell-based
[3] = target: T3, Muscarinic acetylcholine receptor M1 (Homo sapiens, UniProt P11229); test: Displacement of [3H]-NMS from human muscarinic M1 receptor expressed in CHO-K1 cells by scintillation counting method; format: cell-based
T3 sequence (P11229 whole entry): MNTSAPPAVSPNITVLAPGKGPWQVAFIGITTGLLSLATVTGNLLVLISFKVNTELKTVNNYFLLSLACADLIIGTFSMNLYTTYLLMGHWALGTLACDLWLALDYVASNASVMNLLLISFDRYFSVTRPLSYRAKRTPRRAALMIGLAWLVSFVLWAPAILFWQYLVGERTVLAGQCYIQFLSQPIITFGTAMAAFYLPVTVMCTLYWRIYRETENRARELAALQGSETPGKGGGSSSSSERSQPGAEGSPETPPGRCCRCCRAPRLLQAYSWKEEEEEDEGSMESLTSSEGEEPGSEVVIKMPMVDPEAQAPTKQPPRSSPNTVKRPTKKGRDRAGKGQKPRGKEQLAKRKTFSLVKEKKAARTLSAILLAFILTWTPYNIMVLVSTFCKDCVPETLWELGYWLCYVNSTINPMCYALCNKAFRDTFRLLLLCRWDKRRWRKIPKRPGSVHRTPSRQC
Procedure, shortened: (§1)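 [3H]NMS competition binding on intact CHO-hMxR cells in L15 medium with 1% BSA, 3 h at 22 ± 1 °C with gentle shaking. [3H]NMS was 0.2 nM (M1, M2, M3), 0.1 nM (M4) or 0.3 nM (M5). […] Cells were lysed in urea/acetic acid/Triton and counted by liquid scintillation. Ki from Cheng-Prusoff. Triplicates, ≥3 experiments.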

[4] = target: T4, Muscarinic acetylcholine receptor M2 (Homo sapiens, UniProt P08172); test: Displacement of [3H]-NMS from human muscarinic M2 receptor expressed in CHO-K1 cells by scintillation counting method; format: cell-based; procedure, shortened: as §1
T4 sequence (P08172 whole entry): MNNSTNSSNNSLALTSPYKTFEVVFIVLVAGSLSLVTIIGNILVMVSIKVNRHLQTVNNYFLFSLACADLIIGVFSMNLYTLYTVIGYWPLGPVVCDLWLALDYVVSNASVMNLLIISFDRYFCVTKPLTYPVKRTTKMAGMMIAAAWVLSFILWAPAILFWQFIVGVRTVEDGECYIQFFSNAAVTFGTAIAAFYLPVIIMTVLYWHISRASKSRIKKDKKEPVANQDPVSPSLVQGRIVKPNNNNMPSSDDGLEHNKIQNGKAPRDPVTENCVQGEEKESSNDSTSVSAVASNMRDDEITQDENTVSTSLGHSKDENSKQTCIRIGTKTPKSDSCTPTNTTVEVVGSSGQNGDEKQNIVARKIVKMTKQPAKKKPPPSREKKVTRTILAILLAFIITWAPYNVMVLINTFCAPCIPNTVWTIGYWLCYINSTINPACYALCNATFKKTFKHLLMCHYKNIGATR

[5] = target: T5, Muscarinic acetylcholine receptor M3 (Homo sapiens, UniProt P20309); test: Displacement of [3H]-NMS from human muscarinic M3 receptor expressed in CHO-K1 cells by scintillation counting method; format: cell-based; procedure, shortened: as §1
T5 sequence (P20309 whole entry): as the sequence (P20309 whole entry, looked up, one chain of several) above

[6] = target: T6, Muscarinic acetylcholine receptor M4 (Homo sapiens, UniProt P08173); test: Displacement of [3H]-NMS from human muscarinic M4 receptor expressed in CHO-K1 cells by scintillation counting method; format: cell-based; procedure, shortened: as §1
T6 sequence (P08173 whole entry): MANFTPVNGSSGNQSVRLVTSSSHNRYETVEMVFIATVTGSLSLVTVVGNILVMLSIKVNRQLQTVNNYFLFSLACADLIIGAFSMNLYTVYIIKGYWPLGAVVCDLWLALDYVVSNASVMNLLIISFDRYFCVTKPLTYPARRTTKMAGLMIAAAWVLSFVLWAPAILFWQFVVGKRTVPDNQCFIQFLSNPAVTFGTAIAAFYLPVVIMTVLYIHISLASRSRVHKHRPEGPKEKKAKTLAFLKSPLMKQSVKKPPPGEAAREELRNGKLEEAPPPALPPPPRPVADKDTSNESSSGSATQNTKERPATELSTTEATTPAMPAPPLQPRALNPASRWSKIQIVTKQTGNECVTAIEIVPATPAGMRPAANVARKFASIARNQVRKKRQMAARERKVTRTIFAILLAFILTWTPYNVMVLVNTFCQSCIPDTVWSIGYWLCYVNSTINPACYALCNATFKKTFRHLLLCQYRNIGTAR

[7] = target: T7, Muscarinic acetylcholine receptor M5 (Homo sapiens, UniProt P08912); test: Displacement of [3H]-NMS from human muscarinic M5 receptor expressed in CHO-K1 cells by scintillation counting method; format: cell-based; procedure, shortened: as §1
T7 sequence (P08912 whole entry): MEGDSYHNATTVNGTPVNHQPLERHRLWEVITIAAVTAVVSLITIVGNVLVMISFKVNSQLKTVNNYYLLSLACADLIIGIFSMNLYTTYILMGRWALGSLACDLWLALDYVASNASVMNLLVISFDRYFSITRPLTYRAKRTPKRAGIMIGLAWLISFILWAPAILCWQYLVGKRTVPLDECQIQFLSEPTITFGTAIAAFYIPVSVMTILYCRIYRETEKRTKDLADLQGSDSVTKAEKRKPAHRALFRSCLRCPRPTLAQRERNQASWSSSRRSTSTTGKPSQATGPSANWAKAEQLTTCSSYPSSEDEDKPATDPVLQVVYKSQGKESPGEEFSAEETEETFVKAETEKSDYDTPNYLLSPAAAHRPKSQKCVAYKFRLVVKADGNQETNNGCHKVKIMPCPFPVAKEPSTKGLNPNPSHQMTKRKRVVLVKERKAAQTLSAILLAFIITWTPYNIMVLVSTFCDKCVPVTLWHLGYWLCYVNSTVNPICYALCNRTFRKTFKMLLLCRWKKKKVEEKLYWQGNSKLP

[8] = target: T3, Muscarinic acetylcholine receptor M1; test: Displacement of [3H]-NMS from human muscarinic M1 receptor expressed in CHO-K9 cells after 3 hrs by microbeta2 scintillation counting method; format: cell-based; procedure, shortened: as §1
[9] = target: T4, Muscarinic acetylcholine receptor M2; test: Displacement of [3H]-NMS from human muscarinic M2 receptor expressed in CHO-K9 cells after 3 hrs by microbeta2 scintillation counting method; format: cell-based; procedure, shortened: as §1
[10] = target: T5, Muscarinic acetylcholine receptor M3; test: Displacement of [3H]-NMS from human muscarinic M3 receptor expressed in CHO-K9 cells after 3 hrs by microbeta2 scintillation counting method; format: cell-based; procedure, shortened: as §1
[11] = target: T6, Muscarinic acetylcholine receptor M4; test: Displacement of [3H]-NMS from human muscarinic M4 receptor expressed in CHO-K9 cells after 3 hrs by microbeta2 scintillation counting method; format: cell-based; procedure, shortened: as §1
[12] = target: T7, Muscarinic acetylcholine receptor M5; test: Displacement of [3H]-NMS from human muscarinic M5 receptor expressed in CHO-K9 cells after 3 hrs by microbeta2 scintillation counting method; format: cell-based; procedure, shortened: as §1
[13] = target: Muscarinic acetylcholine receptors; M1 & M2 (Homo sapiens) (UniProt P11229+P08172); test: Selectivity ratio of Ki for human muscarinic M1 receptor expressed in CHO-K9 cells to Ki for human muscarinic M2 receptor expressed in CHO-K9 cells; format: cell-based
Procedure, shortened: (§2)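 Ratio of mean Ki values. Each Ki came from an individual [3H]NMS competition experiment at the given CHO-hMxR subtype, converting IC50 to Ki by Cheng-Prusoff before averaging.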

[14] = target: T1, Muscarinic acetylcholine receptors; M2 & M3 (Homo sapiens); test: Selectivity ratio of Ki for human muscarinic M3 receptor expressed in CHO-K9 cells to Ki for human muscarinic M2 receptor expressed in CHO-K9 cells; format: cell-based; procedure, shortened: as §2
[15] = target: Muscarinic acetylcholine receptor M2 and M4 (Homo sapiens) (UniProt P08173+P08172); test: Selectivity ratio of Ki for human muscarinic M4 receptor expressed in CHO-K9 cells to Ki for human muscarinic M2 receptor expressed in CHO-K9 cells; format: cell-based; procedure, shortened: as §2
[16] = target: T2, Muscarinic acetylcholine receptor M2 and M5 (Homo sapiens); test: Selectivity ratio of Ki for human muscarinic M5 receptor expressed in CHO-K9 cells to Ki for human muscarinic M2 receptor expressed in CHO-K9 cells; format: cell-based; procedure, shortened: as §2
[17] = Stability of the compound in human plasma:PBS of pH 7.4 (1:2) assessed as intact compound at 100 uM incubated for 1 hr by LC-MS analysis; format: ADME, cell-free; settings: plasma diluted with PBS (1:2), read-out: Stability
Procedure, shortened: (§3)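 Compound added at 100 μM (from 5 mM stock in acetonitrile/0.04% TFA 3:7) to heparinized human plasma/PBS pH 7.4 (1:2 v/v) with 10 μM 1-methyl-D-tryptophan as internal standard. Incubated shaking at 37 °C in triplicate. Aliquots were EtOH/acetonitrile-precipitated and analysed by RP-HPLC at 220 nm, with recovery correction against four-point calibrations.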

[18] = Stability of the compound in human plasma used as 1:2 ratio of plasma to pH 7.4 PBS assessed as intact compound at 100 uM incubated for 6 hr […]; format: ADME, cell-free; settings: plasma diluted with PBS (1:2), read-out: Stability
[19] = Stability of the compound in human plasma used as 1:2 ratio of plasma to pH 7.4 PBS assessed as intact compound at 100 uM incubated for 24 hr […]; format: ADME, cell-free; settings: plasma diluted with PBS (1:2), read-out: Stability
[20] = Stability of the compound in human plasma used as 1:2 ratio of plasma to pH 7.4 PBS assessed as intact compound at 100 uM incubated for 48 hr by LC-MS analysis; format: ADME, cell-free; settings: plasma diluted with PBS (1:2), read-out: Stability; procedure, shortened: as §3
[21] = target: T3, Muscarinic acetylcholine receptor M1; test: Displacement of [3H]-NMS from muscarinic M1 receptor (unknown origin) expressed in mouse A9L cells after 60 mins by scintillation counting method; format: cell-based
[22] = target: T8, Muscarinic acetylcholine receptor M2 (Rattus norvegicus, UniProt P10980); test: Displacement of [3H]-NMS from rat heart muscarinic M2 receptor after 60 mins by scintillation counting method
T8 sequence (P10980 whole entry): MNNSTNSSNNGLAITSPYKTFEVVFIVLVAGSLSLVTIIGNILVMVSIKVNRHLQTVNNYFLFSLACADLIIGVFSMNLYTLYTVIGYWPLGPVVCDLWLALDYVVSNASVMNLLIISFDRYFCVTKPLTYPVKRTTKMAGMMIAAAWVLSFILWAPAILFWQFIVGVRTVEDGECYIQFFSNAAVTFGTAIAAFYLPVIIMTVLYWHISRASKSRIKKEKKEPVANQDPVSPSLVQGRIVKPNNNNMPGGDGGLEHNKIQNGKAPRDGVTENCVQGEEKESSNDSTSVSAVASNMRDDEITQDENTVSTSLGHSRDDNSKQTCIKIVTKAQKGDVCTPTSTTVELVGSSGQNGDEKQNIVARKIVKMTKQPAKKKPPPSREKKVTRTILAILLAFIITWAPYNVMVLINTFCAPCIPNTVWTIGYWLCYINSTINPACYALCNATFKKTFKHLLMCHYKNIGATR

[23] = target: T5, Muscarinic acetylcholine receptor M3; test: Displacement of [3H]-NMS from muscarinic M3 receptor (unknown origin) expressed in mouse A9L cell membranes after 60 mins by scintillation counting method
[24] = Displacement of [3H]-NMS from muscarinic M4 receptor in mouse/rat NG108-15 cells after 60 mins by scintillation counting method; format: cell-based
[25] = Selectivity ratio of Ki for muscarinic M1 receptor (unknown origin) expressed in mouse A9L cell membranes to Ki for rat heart muscarinic M2 receptor; format: cell-based
[26] = Selectivity ratio of Ki for muscarinic M3 receptor (unknown origin) expressed in mouse A9L cell membranes to Ki for rat heart muscarinic M2 receptor; format: cell-based
[27] = Selectivity ratio of Ki for muscarinic M4 receptor in mouse/rat NG108-15 cells to Ki for rat heart muscarinic M2 receptor; format: cell-based

Ratio Ki [1]: 26 | Ratio Ki [2]: 48 | Ki [3]: 1070 nM | Ki [4]: 30.2 nM | Ki [5]: 776 nM | Ki [6]: 174 nM | Ki [7]: 1450 nM
Structure (SMILES): CCCC(C)(C)C(=O)N(CC)CCCC1CCN(CC(=O)N2c3ccc(Cl)cc3C(=O)Nc3cccnc32)CC1

Ki [8]: 22.9 nM | Ki [9]: 1.48 nM | Ki [10]: 776 nM | Ki [11]: 17.4 nM | Ki [12]: 363 nM | Ratio Ki [13]: 15 | Ratio Ki [14]: 620 | Ratio Ki [15]: 11 | Ratio Ki [16]: 260 | remaining at 1 h, 100 µM [17]: > 99% | remaining at 6 h, 100 µM [18]: > 99% | remaining at 24 h, 100 µM [19]: > 99% | remaining at 48 h, 100 µM [20]: 83%
Structure (SMILES): CC(=O)N[C@@H](CCCNC(=N)N)C(=O)N[C@@H](CCCCN)C(=O)NCC(=O)NCCCCC1CCN(CC(=O)N2c3ccccc3NC(=O)c3ccccc32)CC1

Ki [21]: 3.98 nM | Ki [22]: 0.316 nM | Ki [23]: 10 nM
Structure (SMILES): CCN(CC)CCCCC1CCN(CC(=O)N2c3ccccc3NC(=O)c3ccccc32)CC1
pKi [24]: 8.7 | Ratio Ki [25]: 13 | Ratio Ki [26]: 37 | Ratio Ki [27]: 7
